The source of these data is ChEMBL document CHEMBL2016469, “Synthesis and evaluation of 1-(substituted)-3-prop-2-ynylureas as antiangiogenic agents” (Bioorg Med Chem Lett, 2012).

The test system of data set [1] is HeLa. As to the kind of experiment: Cytotoxicity against human HeLa cells after 48 hrs by MTT assay. The format is functional, cell-based. (Formazan colour is commonly taken as a measure of viable cells.)
Data set [2] has as its system MCF7. As to the kind of experiment: Cytotoxicity against human MCF7 cells after 48 hrs by MTT assay. As to conditions: MCF7, 48 h. It is filed as functional, cell-based.
Data set [3] has as its system HUVEC. As to the kind of experiment: Cytotoxicity against HUVEC after 48 hrs by MTT assay. It is filed as cell-based. As to conditions: Homo sapiens. The essentials: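 MTT assay. HeLa and MCF-7 were tested at 1 and 100 μM. HUVEC cytotoxicity was measured the same way as for HeLa and MCF-7, to define non-cytotoxic doses for the tube-formation work. IC50 values taken as means of three independent experiments.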

Data set [4] is described as follows: Cytotoxicity against human EAhy926 cells after 48 hrs by MTT assay. It is filed as functional, cell-based. As to conditions: EA.hy 926, 48 h.
Data set [5] concerns HUVEC. As to the kind of experiment: Angiogenic activity in HUVEC assessed as induction of tube formation at 12.5 nM after 24 hrs by hematoxylin staining analysis. The format is functional, cell-based. To be noted: Homo sapiens.
For another data set, the system named is A-431. Kind of data set: Cytotoxicity against human A431 cells over expressing EGFR after 48 hrs by MTT assay. To be noted: A-431, 48 h. The format is functional, cell-based.
The subject of data set [6] is HUVEC. As to the kind of experiment: Cytotoxicity against HUVEC at 12.5 nM after 48 hrs by MTT assay. It is filed as cell-based. As to conditions: human, 0.0125 µM.
For another data set, the system named is MDA-MB-231. As to the kind of experiment: Cytotoxicity against human MDA-MB-231 cells. It is filed as functional, cell-based.
The next data set has as its system K562. As to the kind of experiment: Cytotoxicity against human K562 cells. The format is functional, cell-based.
Data set [7] has as its system HeLa. As to the kind of experiment: Cytotoxicity against human HeLa cells at 100 uM after 48 hrs by MTT assay. The format is functional. To be noted: read-out: GI. The essentials: (§1)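 MTT cytotoxicity screen against HeLa or MCF-7 cells at a single test concentration of 100 μM (screen also included 1 μM).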
The subject of data set [8] is MCF7. As to the kind of experiment: Cytotoxicity against human MCF7 cells at 100 uM after 48 hrs by MTT assay. It is filed as functional. As to conditions: MCF7, 48 h, read-out: GI. The essentials:
as §1

For data set [9], the system named is HUVEC. Kind of data set: Ratio of IC50 for cytotoxicity in HUVEC to EC50 for antiangiogenic activity in HUVEC. The format is functional, Homo sapiens. The essentials:
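Ratio of HUVEC cytotoxic IC50 (MTT) to antiangiogenic ED50 from the HUVEC tube-formation assay.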

Data set [10] has as its system HUVEC. Kind of data set: Antiangiogenic activity in HUVEC assessed as suppression of tube formation after 24 hrs by hematoxylin staining analysis. To be noted: Homo sapiens. It is filed as functional, cell-based.
Data set [11] concerns HUVEC. Kind of data set: Antiangiogenic activity in HUVEC assessed as suppression of tube formation at 25 nM after 24 hrs by hematoxylin staining analysis. It is filed as functional. As to conditions: Homo sapiens.
The target in data set [12] is Vascular endothelial growth factor receptor 2 (Homo sapiens) (UniProt P35968). As to the kind of experiment: Inhibition of human recombinant VEGFR2 expressed in insect cells using Ulight-CAGAGAIETDKEYYTVKD as substrate at 1 uM after 60 mins by fluorescence assay. Summed up:
(§2)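 In vitro kinase assay against FGFR1, PDGFRβ or VEGFR2 with test compound at 1 μM. Read-out is the level of phosphorylation of a tyrosine kinase-specific ligand peptide substrate.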

Data set [13] deals with Fibroblast growth factor receptor 1 (Homo sapiens) (UniProt P11362). Kind of data set: Inhibition of human recombinant FGFR1 expressed in insect cells using Ulight-CAGAGAIETDKEYYTVKD as substrate at 1 uM after 60 mins by fluorescence assay. The essentials: as §2
Sequence of Fibroblast growth factor receptor 1 (Homo sapiens) (P11362 22-822 limits assumed): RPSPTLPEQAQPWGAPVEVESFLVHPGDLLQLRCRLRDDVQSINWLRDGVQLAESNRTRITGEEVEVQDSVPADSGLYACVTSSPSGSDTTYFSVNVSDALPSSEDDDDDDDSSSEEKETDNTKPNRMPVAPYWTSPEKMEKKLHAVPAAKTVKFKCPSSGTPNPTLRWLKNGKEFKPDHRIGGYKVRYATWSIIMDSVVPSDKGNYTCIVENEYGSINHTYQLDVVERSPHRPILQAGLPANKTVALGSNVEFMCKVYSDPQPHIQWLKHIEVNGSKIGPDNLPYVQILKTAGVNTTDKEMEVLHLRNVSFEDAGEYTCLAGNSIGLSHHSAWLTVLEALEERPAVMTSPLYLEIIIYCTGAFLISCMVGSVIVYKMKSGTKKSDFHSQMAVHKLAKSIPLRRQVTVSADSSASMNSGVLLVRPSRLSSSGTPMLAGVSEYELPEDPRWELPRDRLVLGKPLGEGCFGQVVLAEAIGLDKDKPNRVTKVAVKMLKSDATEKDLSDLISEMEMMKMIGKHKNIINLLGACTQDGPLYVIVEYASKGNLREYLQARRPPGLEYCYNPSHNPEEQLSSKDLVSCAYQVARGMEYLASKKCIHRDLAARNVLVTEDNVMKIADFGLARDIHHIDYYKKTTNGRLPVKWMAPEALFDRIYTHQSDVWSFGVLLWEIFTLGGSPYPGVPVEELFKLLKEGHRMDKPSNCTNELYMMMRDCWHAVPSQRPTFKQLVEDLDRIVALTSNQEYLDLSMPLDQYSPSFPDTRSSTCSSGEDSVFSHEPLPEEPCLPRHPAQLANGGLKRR
Data set [14] addresses Platelet-derived growth factor receptor beta (Homo sapiens) (UniProt P09619). Kind of data set: Inhibition of human recombinant PDGFR-beta expressed in insect cells using Ulight-Poly GAT[EAY(1:1:1)]n as substrate at 1 uM after 60 mins by fluorescence assay. The essentials: as §2
Data set [15] has as its system HUVEC. As to the kind of experiment: Antiangiogenic activity in HUVEC assessed as suppression of tube formation at 6.25 uM after 24 hrs by hematoxylin staining analysis. The format is functional. To be noted: Homo sapiens.
[16] abbreviates: Homo sapiens, HeLa, 48 h, read-out: IC50.

Calls of active or inactive are those of the source. The calls are words filed in the database; no cut-off is given here.

Sequence of Vascular endothelial growth factor receptor 2 (Homo sapiens) (P35968 whole entry): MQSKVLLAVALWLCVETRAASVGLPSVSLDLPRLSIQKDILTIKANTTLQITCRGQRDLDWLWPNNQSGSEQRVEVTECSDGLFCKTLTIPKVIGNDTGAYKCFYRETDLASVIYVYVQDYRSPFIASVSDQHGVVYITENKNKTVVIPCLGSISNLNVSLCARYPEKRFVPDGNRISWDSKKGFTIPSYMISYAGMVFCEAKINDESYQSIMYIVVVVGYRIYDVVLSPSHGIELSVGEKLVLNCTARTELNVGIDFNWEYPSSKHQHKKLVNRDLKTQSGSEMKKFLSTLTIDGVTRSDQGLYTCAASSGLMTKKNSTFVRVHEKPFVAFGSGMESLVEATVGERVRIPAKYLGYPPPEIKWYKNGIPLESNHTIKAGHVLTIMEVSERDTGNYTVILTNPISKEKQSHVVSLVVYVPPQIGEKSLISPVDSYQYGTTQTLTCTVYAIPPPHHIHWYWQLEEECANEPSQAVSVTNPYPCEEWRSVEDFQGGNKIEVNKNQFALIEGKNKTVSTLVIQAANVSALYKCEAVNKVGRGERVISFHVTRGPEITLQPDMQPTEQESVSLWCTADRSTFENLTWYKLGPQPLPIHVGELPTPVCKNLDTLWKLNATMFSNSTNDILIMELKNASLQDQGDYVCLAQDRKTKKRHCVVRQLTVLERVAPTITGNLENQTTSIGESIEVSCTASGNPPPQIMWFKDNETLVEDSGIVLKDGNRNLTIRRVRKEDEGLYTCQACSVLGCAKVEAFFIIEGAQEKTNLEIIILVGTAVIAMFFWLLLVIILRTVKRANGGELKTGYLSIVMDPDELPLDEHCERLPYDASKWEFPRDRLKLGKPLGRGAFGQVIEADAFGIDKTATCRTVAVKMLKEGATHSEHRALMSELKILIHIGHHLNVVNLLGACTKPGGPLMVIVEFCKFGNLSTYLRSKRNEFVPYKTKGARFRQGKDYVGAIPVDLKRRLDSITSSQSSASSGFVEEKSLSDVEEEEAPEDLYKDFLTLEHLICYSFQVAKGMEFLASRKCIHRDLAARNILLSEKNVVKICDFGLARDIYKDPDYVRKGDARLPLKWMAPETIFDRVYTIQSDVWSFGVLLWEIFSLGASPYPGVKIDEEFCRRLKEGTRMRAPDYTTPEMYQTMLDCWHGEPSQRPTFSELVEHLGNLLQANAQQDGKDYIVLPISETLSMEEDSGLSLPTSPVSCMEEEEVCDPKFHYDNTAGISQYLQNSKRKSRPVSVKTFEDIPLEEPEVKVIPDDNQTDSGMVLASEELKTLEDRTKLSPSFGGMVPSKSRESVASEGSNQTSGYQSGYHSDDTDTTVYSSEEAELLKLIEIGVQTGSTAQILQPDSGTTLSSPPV
Sequence of Platelet-derived growth factor receptor beta (Homo sapiens) (P09619 whole entry): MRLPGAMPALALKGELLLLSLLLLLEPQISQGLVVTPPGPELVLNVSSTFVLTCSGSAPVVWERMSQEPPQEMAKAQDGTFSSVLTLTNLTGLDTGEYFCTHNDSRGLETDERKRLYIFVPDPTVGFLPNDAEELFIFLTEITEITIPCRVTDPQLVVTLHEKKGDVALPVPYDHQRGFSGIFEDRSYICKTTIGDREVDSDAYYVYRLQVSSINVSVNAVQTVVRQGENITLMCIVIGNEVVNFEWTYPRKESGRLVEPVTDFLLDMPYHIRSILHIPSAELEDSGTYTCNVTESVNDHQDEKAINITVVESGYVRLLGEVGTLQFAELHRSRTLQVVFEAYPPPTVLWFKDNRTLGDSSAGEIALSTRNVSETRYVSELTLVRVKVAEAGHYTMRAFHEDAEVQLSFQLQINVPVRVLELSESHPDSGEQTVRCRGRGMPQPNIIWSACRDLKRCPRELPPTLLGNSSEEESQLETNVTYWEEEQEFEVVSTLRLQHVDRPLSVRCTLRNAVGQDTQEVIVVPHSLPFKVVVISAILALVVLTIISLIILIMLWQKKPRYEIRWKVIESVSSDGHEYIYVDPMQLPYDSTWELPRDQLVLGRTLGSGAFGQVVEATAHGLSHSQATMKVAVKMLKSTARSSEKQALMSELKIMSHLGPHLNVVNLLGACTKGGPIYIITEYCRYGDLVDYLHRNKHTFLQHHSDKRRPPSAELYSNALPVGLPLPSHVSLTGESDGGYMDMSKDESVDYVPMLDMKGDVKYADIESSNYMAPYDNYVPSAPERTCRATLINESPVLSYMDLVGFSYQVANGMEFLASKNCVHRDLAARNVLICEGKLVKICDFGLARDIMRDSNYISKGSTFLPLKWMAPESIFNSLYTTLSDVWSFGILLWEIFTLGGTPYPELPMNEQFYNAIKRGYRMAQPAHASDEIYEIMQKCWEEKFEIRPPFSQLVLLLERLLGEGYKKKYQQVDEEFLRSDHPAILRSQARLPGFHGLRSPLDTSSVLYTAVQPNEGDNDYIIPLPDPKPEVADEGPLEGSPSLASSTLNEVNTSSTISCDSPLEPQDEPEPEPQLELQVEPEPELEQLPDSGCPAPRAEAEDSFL

`C#CCNC(=O)Nc1cccc(CNCc2ccc(OC(F)(F)F)cc2)c1`: the IC50 with HeLa [1] (setting [16]) came out at 339 µM; with MCF7 [2], 283 µM.

`C#CCNC(=O)Nc1cccc(CNCc2ccccc2)c1`: the IC50 result in the data set on HeLa [1] (hela) is “Not Active”; with MCF7 [2], 343 µM; in the data set with HUVEC [3] it was 50 µM; in data set [4], 192 µM; in the data set with A-431, 0.318 µM. Besides, the outcome with HUVEC [5] was Active. Besides, the Activity result with HUVEC [6] was “Non-toxic”.

Turning to `CNC(=O)c1cc(Oc2ccc(NC(=O)Nc3ccc(Cl)c(C(F)(F)F)c3)cc2)ccn1` [SORAFENIB], inhibition in the data set on MDA-MB-231 was half-maximal at 2.5 µM (IC50).

Take `C#CCNC(=O)Nc1cccc(CNCc2ccc(OC)cc2)c1`: the IC50 came to 392 µM in the data set with HeLa [1] (setting [16]) and 195 µM in the data set on MCF7 [2].

Turning to `COc1cccc2c1C(=O)c1c(O)c3c(c(O)c1C2=O)C[C@@](O)(C(=O)CO)C[C@@H]3O[C@H]1C[C@H](N)[C@H](O)[C@H](C)O1` [DOXORUBICIN], in the data set on HeLa [1] (setting [16]), the IC50 was 0.19 µM.

Turning to `COc1ccc(N(C(=O)N(C)C)c2nnc(-c3ccccc3)s2)cc1OC`, the IC50 in the data set on K562 worked out at 3 µM.

Turning to `C#CCNC(=O)Nc1cccc(CCl)c1`, the inhibition of growth at 100 µM in the data set with HeLa [7] was determined as 86.9%; in the data set with MCF7 [8], 85.2%. For the same compound, the IC50 in the data set with HeLa [1] (setting [16]) amounted to 1.55 µM; with MCF7 [2], 1.48 µM; in the data set with HUVEC [3] it was 20 µM; in [4], 10.5 µM; in the data set with A-431 it was 0.036 µM. Also, the Ratio with HUVEC [9] is 77. The EC50 with HUVEC [10] was 0.26 µM. Further, the inhibition at 0.025 µM with HUVEC [11] was determined as 21.2%. Moreover, the inhibition entry in data set [12] and in [13] was “inactive” each time. The inhibition entry in [14] was “Active”.

`C#CCNC(=O)Nc1cccc(CNCc2ccc(C)cc2)c1`: the results for the IC50 with HeLa [1] (setting [16]) and in the data set with MCF7 [2] were 329 µM and 49.9 µM, respectively.

With `C#CCNC(=O)Nc1cccc(COc2ccc(C(=O)OC)cc2)c1`, the IC50 in the data set on HeLa [1] (setting [16]) is 12.3 µM; in the data set with MCF7 [2], 74.9 µM; in the data set with HUVEC [3] it was 100 µM; in data set [4], 78.2 µM; in the data set with A-431, 0.215 µM. The Ratio with HUVEC [9] was 6. Moreover, in the data set with HUVEC [10], the EC50 was found to be 17.5 µM. Besides, the inhibition at 6.25 µM in the data set on HUVEC [15] came to 46.5%. For the same compound, the inhibition entry in [12] and in data set [13] was “inactive” each time.

The compound `C#Cc1cccc(Nc2ncnc3cc(OCCOC)c(OCCOC)cc23)c1` [ERLOTINIB] had an IC50 with A-431 of 0.055 µM.

The IC50 is the concentration at which inhibition is half-maximal. Broadly, the EC50 is the concentration giving half of the maximal effect. What is called inhibition is the relative decrease from the control value, in per cent.
